Where two headings read alike, the source gives them in different places.
Assays:
[1] = test system: Vero E6 cells; assay: Concentration-response cell viability assay, Vero E6 cells; type: cell-based, African green monkey; details: noninfected
[2] = test system: SARS-CoV-2; type: cell-based; details: Vero E6 cells, 46 to 50 h
[3] = clinical phase 1 trials; cited from earlier work
[4] = Concentration-response cell viability assay, Vero E6 cells; type: cell-based, African green monkey; details: African green monkey, noninfected, CC50, Vero E6 cells
[5] = Concentration-response cell viability assay, A549-hACE2 cells; type: cell-based, human; details: human, noninfected
[6] = Concentration-response cell viability assay, Huh7.5 cells; type: cell-based, human; details: human, noninfected
Outline: (§1)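 Huh7.5 hepatoma cells in DMEM/10% heat-inactivated FBS with penicillin/streptomycin, plated at 9,000 cells/well. The following day, noninfected cultures received test compound dilution series (DMSO-dissolved) or DMSO alone. Incubation was 70–74 h, then CellTiter 96 Aqueous One reagent for 1–3 h at 37°C, 5% CO₂, and absorbance at 492 nm. Each concentration had 2–4 replicate wells, normalised to the mean of 12 untreated control wells on each plate.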

[7] = test system: SARS-CoV-2; type: cell-based
[8] = test system: SARS-CoV-2; type: cell-based; details: Vero E6
[9] = test system: SARS-CoV-2; type: cell-based; remark: listed apart in the source
[10] = test system: SARS-CoV-2; assay: Short-term assay for interactions of PIs and remdesivir, Vero E6 cells; type: cell-based; details: for residual infectivity: Vero E6, treatment condition 3; for interaction with remdesivir (method of Chou and Talalay, CompuSyn): Vero E6 and A549-hACE2 data sets
[11] = test system: SARS-CoV-2; type: cell-based; details: A549-hACE2
[12] = test system: A549-hACE2 cells; assay: Concentration-response cell viability assay, A549-hACE2 cells; type: cell-based, human; details: noninfected
[13] = test system: Huh7.5 cells; assay: Concentration-response cell viability assay, Huh7.5 cells; type: cell-based, human; details: noninfected
Outline: as §1

[14] = rats; single oral administration; cited from earlier work
[15] = test system: SARS-CoV-2; details: cited from earlier work
[16] = Severe acute respiratory syndrome coronavirus 2, Huh7.5
[17] = Severe acute respiratory syndrome coronavirus 2
[18] = A549-hACE2 cells, […], 46 to 50 h

In the case of `CCCCCOc1ccc(NC(=S)NC(=O)c2cccnc2)cc1C(F)(F)F` [ACH-806], the CC50 [1] is listed as greater than 429 µM, the EC50 [2] is listed as 46 µM and the “adverse finding that halted development” value [3] is listed as “reversible nephrotoxicity”.

With `C=C[C@@H]1C[C@]1(NC(=O)[C@@H]1C[C@@H](Oc2ncc(OC)c3ccc(Cl)cc23)CN1C(=O)[C@@H](NC(=O)OC(C)(C)C)C(C)(C)C)C(=O)NS(=O)(=O)C1CC1` [Asunaprevir, asunaprevir] the CC50 [4] was 263 µM.

In the case of `CC(C)(C)NC(=O)N[C@H](C(=O)N1C[C@H]2[C@@H]([C@H]1C(=O)NC(CC1CCC1)C(=O)C(N)=O)C2(C)C)C(C)(C)C` (stereo partly shown) [Boceprevir, boceprevir], the CC50 [4] is reported as greater than 1210 µM, the CC50 [5] is reported as greater than 1210 µM and the CC50 [6] is reported as 701 µM. The EC50 [7, 16] was 42 µM, the “viral RNA titers in supernatant” value ([8]; 3-fold EC50 boceprevir) was “decreased to values around the lower limit of quantification” and the “viral suppression (immunostaining)” value ([8]; 3-fold EC50 boceprevir, […], follow-up 9 days) was “sustained viral suppression”. The “viral RNA titers in supernatant” value ([8]; 5-fold EC50 boceprevir) was “decreased to values around the lower limit of quantification”, the “viral suppression (immunostaining)” value ([8]; 5-fold EC50 boceprevir, […], follow-up 17 days) was “sustained viral suppression” and the EC50 [9, 17] was 20 µM. The residual infectivity ([10]; 17.4 μM boceprevir singly) was 79%, the “interaction with remdesivir (method of Chou and Talalay, CompuSyn)” value (“interaction with remdesivir” below) [10] was “primarily antagonistic” and the EC50 [2] was 44 µM. The “effect on viral spread (viral RNA titers)” value (“effect on viral spread” for short) ([11]; 1- to 5-fold EC50 boceprevir) was “minor impact”, the “effect on viral spread” value ([11]; 1-fold EC50 PI singly) was “no to little effect” and the “effect on viral spread” value ([11]; 8-fold EC50 boceprevir, observation period 13 days) was “viral suppression”.

`CC(C)(C)OC(=O)N[C@H]1CCCCC/C=C\[C@@H]2C[C@@]2(C(=O)NS(=O)(=O)C2CC2)NC(=O)[C@@H]2C[C@@H](OC(=O)N3Cc4cccc(F)c4C3)CN2C1=O` [Danoprevir, danoprevir] showed a CC50 [1] greater than 243 µM.

Work on `COc1ccc2c(O[C@@H]3C[C@H]4C(=O)N[C@]5(C(=O)NS(=O)(=O)C6CC6)C[C@H]5/C=C\CCCCC[C@H](CC(=O)N5CCCC(F)(F)C5)C(=O)N4C3)cc(-c3nc(C(C)C)cs3)nc2c1C` [Deldeprevir, deldeprevir] yielded a CC50 [4] of 56 µM.

With `CC(C)(C)[C@@H]1NC(=O)O[C@@H]2CCC[C@H]2OC/C=C/C(F)(F)c2nc3ccccc3nc2O[C@@H]2C[C@@H](C(=O)N[C@]3(C(=O)NS(=O)(=O)C4(C)CC4)C[C@H]3C(F)F)N(C2)C1=O` [Glecaprevir, glecaprevir] the CC50 [1] was greater than 268 µM, the CC50 [5] was greater than 268 µM and the EC50 [9, 17] was greater than 94 µM.

With `C=C[C@@H]1C[C@]1(NC(=O)[C@@H]1C[C@@H]2CN1C(=O)[C@H](C(C)(C)C)NC(=O)O[C@@H]1C[C@H]1CCCCCc1nc3ccc(OC)cc3nc1O2)C(=O)NS(=O)(=O)C1CC1.O` [Grazoprevir, grazoprevir] the CC50 [1] was 239 µM, the CC50 [12] was 125 µM and the CC50 [13] was 133 µM. It also gave an EC50 ([7]; Huh7.5 cells, […], 70 to 74 h) of 20 µM, an infected culture cells ([8]; 1-fold EC50 PI, […]) of 90% and an EC50 [9, 18] of 26 µM. The “interaction with remdesivir” value [10] was “primarily synergistic”, the EC50 [2] was 42 µM and the “effect on viral spread” value ([11]; 1-fold EC50 PI singly) was “no to little effect”.

For `CCCC[C@H](NC(=O)[C@@H]1[C@@H]2[C@H](CN1C(=O)[C@@H](NC(=O)NC1(CS(=O)(=O)C(C)(C)C)CCCCC1)C(C)(C)C)C2(C)C)C(=O)C(=O)NC1CC1` [Narlaprevir, narlaprevir], the CC50 [4] was 269 µM, the “interaction with remdesivir” value [10] was “primarily antagonistic” and the EC50 [2] was 37 µM.

For `Cc1cnc(C(=O)N[C@H]2CCCCC/C=C\[C@@H]3C[C@@]3(C(=O)NS(=O)(=O)C3CC3)NC(=O)[C@@H]3C[C@@H](Oc4nc5ccccc5c5ccccc45)CN3C2=O)cn1` [Paritaprevir, paritaprevir], the CC50 [1] was 123 µM and the “interaction with remdesivir” value [10] was “primarily synergistic”.

Compound `CCC(CC)COC(=O)[C@H](C)N[P@](=O)(OC[C@H]1O[C@@](C#N)(c2ccc3c(N)ncnn23)[C@H](O)[C@@H]1O)Oc1ccccc1` [Remdesivir, remdesivir] has an EC50 [9, 17] of 0.1 µM, a residual infectivity ([10]; 0.6 μM remdesivir singly) of 83% and a residual infectivity ([10]; 1.7 μM remdesivir singly) of 47%.

In the case of `COc1ccc2c(O[C@@H]3C[C@H]4C(=O)N[C@]5(C(=O)NS(=O)(=O)C6CC6)C[C@H]5/C=C\CCCCN(C)C(=O)[C@@H]4C3)cc(-c3nc(C(C)C)cs3)nc2c1C` [Simeprevir, simeprevir], the CC50 [4] is given as 59 µM, the “concentration in the intestine relative to plasma” value [14] is given as “up to 128 fold” and the “concentrations in other tissues relative to plasma” value [14] is given as “roughly equal to plasma concentrations”. For the same compound, the CC50 [5] was 56 µM, the CC50 [6] was 33 µM and the EC50 [7, 16] was 14 µM. For the same compound, the EC50 [9, 17] was 9 µM, the EC50 ([15]; human lung cells) was 1000 nM and the residual infectivity ([10]; 11.1 μM simeprevir singly) was 100%. The “effect on viral spread” value ([11]; 1-fold EC50 PI singly) was “no to little effect”.

Compound `CCC[C@H](NC(=O)[C@@H]1[C@H]2CCC[C@H]2CN1C(=O)[C@@H](NC(=O)[C@@H](NC(=O)c1cnccn1)C1CCCCC1)C(C)(C)C)C(=O)C(=O)NC1CC1` [Telaprevir, telaprevir] has a CC50 [4] greater than 432 µM.

`CC[C@@H]1C[C@]1(NC(=O)[C@@H]1C[C@@H]2CN1C(=O)[C@H](C(C)(C)C)NC(=O)OCC(C)(C)CCCCc1cccc3c1CN(C3)C(=O)O2)C(=O)NS(=O)(=O)C1CC1` [Vaniprevir, vaniprevir] showed a CC50 [1] of 171 µM.

voxilaprevir showed a CC50 [1] of 72 µM, a CC50 [12] of 81 µM and an EC50 [9, 18] of 10 µM. The EC50 ([15]; A549-hACE2 cell line) was greater than 10000 nM and the EC50 [2] was greater than 27 µM.
